In ChEMBL document CHEMBL1833952, “Inhibition of COX-1 activity and COX-2 expression by 3-(4'-geranyloxy-3'-methoxyphenyl)-2-trans propenoic acid and its semi-synthetic derivatives” (Bioorg Med Chem Lett, 2011):
The source made the active and inactive calls. The calls are words filed in the database; no cut-off is given here.

Legend:
Monocyte [1] = assay: Antiinflammatory activity in human monocytes assessed as inhibition of LPS-induced COX1 expression at 100 uM after 24 hrs using rabbit polyclonal antibody IgG by Western blot analysis; type: functional, cell-based
Procedure, shortened: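 Isolated human monocytes (3 × 10⁶ cells/ml) incubated with LPS, vehicle or test agent; lysates immunoblotted with a specific anti-COX-1 antibody to assess COX-1-like immunoreactivity.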

[2] = molecular target: T1, Prostaglandin G/H synthase 1 (Ovis aries) (UniProt P05979); assay: (§1) Inhibition of ovine COX1 using TMPD as substrate preincubated for 15 mins
T1 sequence (whole entry): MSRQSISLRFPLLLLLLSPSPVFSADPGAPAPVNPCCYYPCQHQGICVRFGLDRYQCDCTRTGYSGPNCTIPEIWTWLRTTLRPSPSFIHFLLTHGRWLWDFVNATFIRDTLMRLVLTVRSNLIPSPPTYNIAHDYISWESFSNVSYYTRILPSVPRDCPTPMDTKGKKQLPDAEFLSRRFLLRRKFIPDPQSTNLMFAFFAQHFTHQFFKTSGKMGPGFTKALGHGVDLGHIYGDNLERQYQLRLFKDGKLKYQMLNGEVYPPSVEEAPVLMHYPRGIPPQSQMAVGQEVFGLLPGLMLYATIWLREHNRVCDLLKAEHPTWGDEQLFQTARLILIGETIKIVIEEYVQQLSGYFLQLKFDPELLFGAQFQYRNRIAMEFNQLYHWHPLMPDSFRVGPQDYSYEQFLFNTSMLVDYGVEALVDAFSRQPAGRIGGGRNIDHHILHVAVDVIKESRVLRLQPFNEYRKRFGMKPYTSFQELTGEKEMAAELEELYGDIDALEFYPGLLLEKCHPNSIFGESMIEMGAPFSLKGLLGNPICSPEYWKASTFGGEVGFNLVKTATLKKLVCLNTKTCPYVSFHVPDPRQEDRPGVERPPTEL

[3] = molecular target: T2, Prostaglandin G/H synthase 2 (Ovis aries) (UniProt P79208); assay: Inhibition of ovine COX2 using TMPD as substrate at 300 uM preincubated for 15 mins
T2 sequence (whole entry): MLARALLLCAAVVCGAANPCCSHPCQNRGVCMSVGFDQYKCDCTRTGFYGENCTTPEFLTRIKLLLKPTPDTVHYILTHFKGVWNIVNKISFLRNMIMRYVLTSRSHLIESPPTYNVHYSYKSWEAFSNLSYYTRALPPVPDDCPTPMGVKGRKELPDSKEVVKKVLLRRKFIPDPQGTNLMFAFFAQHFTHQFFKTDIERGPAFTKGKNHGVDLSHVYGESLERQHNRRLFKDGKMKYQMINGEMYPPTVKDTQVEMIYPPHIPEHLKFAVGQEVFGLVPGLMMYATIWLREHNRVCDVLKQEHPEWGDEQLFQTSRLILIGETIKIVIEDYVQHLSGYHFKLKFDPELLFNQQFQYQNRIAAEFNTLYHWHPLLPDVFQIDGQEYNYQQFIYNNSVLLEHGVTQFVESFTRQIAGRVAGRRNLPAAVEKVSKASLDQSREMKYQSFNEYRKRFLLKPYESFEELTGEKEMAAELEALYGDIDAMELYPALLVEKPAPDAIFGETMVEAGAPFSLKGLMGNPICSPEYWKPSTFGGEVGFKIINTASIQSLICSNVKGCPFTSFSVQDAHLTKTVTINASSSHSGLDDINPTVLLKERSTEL

Monocyte [4] = assay: Antiinflammatory activity in human monocytes assessed as inhibition of LPS-induced COX2 expression at 100 uM after 20 hrs using rabbit polyclonal antibody IgG by Western blot analysis; type: functional, cell-based
Procedure, shortened: (§2)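 Isolated human monocytes (3 × 10⁶ cells/ml) treated 20 h with test agent or vehicle in the presence of LPS; unstimulated cells as control. Cells lysed; equal protein loads run on SDS-polyacrylamide gel and immunoblotted with rabbit polyclonal antibody to a human COX-2-specific sequence (band ~72 kDa); beta-actin as loading control. Three experiments; dose-response series used for IC50.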

Monocyte [5] = assay: Antiinflammatory activity in human monocytes assessed as inhibition of LPS-induced COX2 expression after 20 hrs using rabbit polyclonal antibody IgG by Western blot analysis; type: functional, cell-based; procedure, shortened: as §2
Monocyte [6] = assay: Antiinflammatory activity in human monocytes assessed as inhibition of LPS-induced COX2 expression at 100 uM after 20 hrs using rabbit polyclonal antibody IgG by SDS-PAGE analysis; type: functional, cell-based; procedure, shortened: as §2
[7] = molecular target: T3, Prostaglandin G/H synthase 1 (Ovis aries, UniProt P05979); assay: as §1
T3 sequence (P05979 whole entry): T1 sequence (whole entry)

[8] = Antiinflammatory activity in human monocytes assessed as inhibition of LPS-induced COX2 expression at 10 uM after 20 hrs using rabbit polyclonal antibody IgG by Western blot analysis; type: functional; conditions: Monocyte; procedure, shortened: as §2
Raji = assay: Inhibition of TPA-induced EBV-early antigen activation in human Raji cells; type: cell-based; conditions: human gammaherpesvirus 4, dose or concentration not given here
HL-60 = assay: Inhibition of superoxide radicals production in human HL60 cells; type: functional
Monocyte [9] = assay: Antiinflammatory activity in human monocytes assessed as inhibition of LPS-induced COX2 expression at 5 uM after 20 hrs using rabbit polyclonal antibody IgG by SDS-PAGE analysis; type: functional, cell-based; procedure, shortened: as §2
[10] = Antiinflammatory activity in human monocytes assessed as inhibition of LPS-induced COX2 expression assessed per ug of protein at 100 uM after 20 hrs using rabbit polyclonal antibody IgG by SDS-PAGE analysis (reference value: 1.53 +/- 0.3 ng/ug); type: functional, Monocyte; procedure, shortened: as §2
[11] = Antiinflammatory activity in human monocytes assessed as inhibition of LPS-induced COX2 expression at 25 uM after 20 hrs using rabbit polyclonal antibody IgG by Western blot analysis; type: functional; conditions: Monocyte; procedure, shortened: as §2
[12] = molecular target: T4, Prostaglandin G/H synthase 2 (Homo sapiens) (UniProt P35354); assay: Inhibition of COX2 promoter activity in human DLD1 cells at 100 uM; type: cell-based; conditions: DLD-1
T4 sequence (whole entry): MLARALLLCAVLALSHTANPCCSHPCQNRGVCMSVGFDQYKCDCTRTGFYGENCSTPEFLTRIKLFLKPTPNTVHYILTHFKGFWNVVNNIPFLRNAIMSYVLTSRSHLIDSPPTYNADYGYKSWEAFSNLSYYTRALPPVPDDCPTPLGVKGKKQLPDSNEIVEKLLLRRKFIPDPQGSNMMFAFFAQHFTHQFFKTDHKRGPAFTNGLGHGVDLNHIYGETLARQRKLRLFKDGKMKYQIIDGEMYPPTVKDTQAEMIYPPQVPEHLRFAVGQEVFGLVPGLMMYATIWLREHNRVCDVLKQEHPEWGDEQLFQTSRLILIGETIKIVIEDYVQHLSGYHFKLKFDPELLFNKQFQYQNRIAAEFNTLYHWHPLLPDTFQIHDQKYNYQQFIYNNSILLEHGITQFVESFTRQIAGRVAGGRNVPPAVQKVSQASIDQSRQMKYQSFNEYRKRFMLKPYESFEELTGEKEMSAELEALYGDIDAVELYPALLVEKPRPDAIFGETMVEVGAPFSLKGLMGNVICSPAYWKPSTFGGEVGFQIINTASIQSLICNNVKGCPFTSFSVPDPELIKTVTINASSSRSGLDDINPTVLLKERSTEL

Row | inhibition [2] | inhibition [3] | SMILES | inhibition (Monocyte [1]) | inhibition (Monocyte [4]) | also measured
1 | inactive | inactive | CC(C)=CCC/C(C)=C/COc1ccc(/C=C/C(=O)O)cc1C | inactive | inactive | 
2 |  | 97.5% | COc1cc(/C=C/C(=O)O)ccc1OC/C=C(\C)CCC=C(C)C |  |  | inhibition (Monocyte [5]): Dose-dependent effect; inhibition (Monocyte [6]): Active; IC50 [7]: 54.2 µM; inhibition at 10 µM [8]: 20%
3 | inactive | inactive | CC(C)=CCOc1ccc(/C=C/C(=O)O)cc1C | inactive | inactive | 
4 | inactive | inactive | CC(C)=CCC/C(C)=C/COc1ccc(/C=C/C(=O)O)cc1Cl | inactive | inactive | 
5 | inactive | inactive | CC(C)=CCC/C(C)=C/COc1ccc(/C=C/C(=O)O)cc1 |  |  | Activity [10]: 1.7 ng/µg

Second part, the compound before the results:

Row | SMILES | inhibition [2] | inhibition [3] | inhibition (Monocyte [1]) | inhibition (Monocyte [4]) | also measured
6 | CC(C)=CCOc1ccc(/C=C/C(=O)O)cc1Cl | inactive | inactive | inactive | inactive | 
7 | CCOC(=O)/C=C/c1ccc(OC/C=C(\C)CCC=C(C)C)c(OC)c1 |  |  |  |  | inhibition (Raji): 78%; inhibition (INH) (HL-60): 45%
8 | C[C@@H]1C[C@H]2[C@@H]3CCC4=CC(=O)C=C[C@]4(C)[C@@]3(F)[C@@H](O)C[C@]2(C)[C@@]1(O)C(=O)CO |  |  |  |  | inhibition (Monocyte [9]): Active
9 | COc1cc(/C=C/C(=O)O)ccc1OCC=C(C)C [BOROPINIC ACID] | inactive | inactive |  |  | Activity [10]: 1.78 ng/µg
10 | CC(C)=CCOc1ccc(/C=C/C(=O)O)cc1 |  | 74% |  |  | inhibition (Monocyte [5]): Dose-dependent effect; inhibition (Monocyte [6]): Active; inhibition at 25 µM [11]: 13%; IC50 [7]: 35.1 µM
11 | COC(=O)/C=C/c1ccc(OC/C=C(\C)CCC=C(C)C)c(OC)c1 |  |  |  |  | inhibition [12]: 50%; inhibition (Raji): 81%; inhibition (INH) (HL-60): 35%
